One compound from ChEMBL document CHEMBL5625166, “Disulfide-incorporated lipid prodrugs of cidofovir: Synthesis, antiviral activity, and release mechanism” (Eur J Med Chem, 2023) can be followed below.

The subject of data set [1] is Vaccinia virus. As to the kind of experiment: Antiviral activity against VACV infected in Vero cells assessed as reduction in cytopathic effect incubated for 96 hrs by neutral red based spectrophotometric analysis. The data set is classed as functional, organism-based. The note with it: Orthopoxvirus vaccinia.
The nature of data set [2]: Cytotoxicity against African green monkey Vero cells incubated for 72 hrs by neutral red based spectrophotometric analysis. The settings on record: chlorocebus sabaeus. The data set is classed as toxicity, cell-based. Summed up: (§1)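 Cells seeded at 3 × 10^4 cells/well and grown 24 h at 37 °C, 5% CO2. Two-fold compound dilutions starting at 200.0 μM applied for 72 h. Neutral red (40 μg/mL) added for 4 h, cells washed and destained in ethanol/acetic acid. OD read at 540 nm against cell-free blanks. CC50 from triplicates.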

Data set [3] can be described thus: Therapeutic index, ratio of CC50 for African green monkey Vero cells to IC50 for VAVC infected in african green monkey Vero cells. The data set is classed as toxicity. The note with it: read-out: Ratio CC50/IC50.
In data set [4] the test system is Vaccinia virus. As to the kind of experiment: Antiviral activity against VACV infected in A549 cells assessed as reduction in cytopathic effect incubated for 96 hrs by neutral red based spectrophotometric analysis. The data set is classed as functional, organism-based. The note with it: Orthopoxvirus vaccinia, A549, 96 h. Background: Protection from cytopathic effect is a common read-out in antiviral testing.

In data set [5] the test system is A549. Nature of the data set: Cytotoxicity against human A549 cells incubated for 72 hrs by neutral red based spectrophotometric analysis. The data set is classed as toxicity, cell-based. The note with it: a549, 72 h. Summed up:
as §1

Data set [6] is described as follows: Therapeutic index, ratio of CC50 for human A549 cells to IC50 for VAVC infected in human A549 cells. The note with it: read-out: Ratio CC50/IC50. Format: toxicity, cell-based.
Data set [7] has as its system Human adenovirus 5. As to the kind of experiment: Antiviral activity against AdV5 infected in A549 cells assessed as reduction in cytopathic effect incubated for 72 hrs by neutral red based spectrophotometric analysis. The settings on record: Human mastadenovirus C, A549, 72 h. The data set is classed as functional, organism-based.
Data set [8] can be described thus: Therapeutic index, ratio of CC50 for human A549 cells to IC50 for AdV5 infected in human A549 cells. The data set is classed as toxicity, cell-based. The note with it: read-out: Ratio CC50/IC50.
Data set [9] has as its system Lipid bilayer. As to the kind of experiment: Induction of micelles formation in PBS at pH 7.4 by TEM analysis. The data set is classed as physicochemical. The note with it: buffer. Put shortly: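 Conjugates at 50.0 μM in pH 7.4 phosphate buffer, imaged by transmission electron microscopy for micelle formation.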
Data set [10] in a line: Stability of the compound in phosphate buffer at pH 7.4 assessed as compound remaining measured upto 400 mins in presence of GSH by HPLC method. The data set is classed as physicochemical. The settings on record: phosphate buffer with GSH, pH 7.4, read-out: Stability.
Data set [11] in a line: Stability of the compound in PBS at pH 7.4 assessed as micelles formation after 4 hrs in presence of GSH by TEM analysis. The data set is classed as physicochemical. The note with it: buffer, pH 7.4, 4 h. Put shortly: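 Micelles in pH 7.4 phosphate buffer re-imaged by TEM after 4 h incubation with GSH.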

As usually defined, the IC50 is the concentration that gives 50% inhibition. As usually defined, the CC50 is the concentration that lowers cell viability or growth by half.

For `CCCCCCCCCCCCCCCCCCSSCCOP(=O)(O)CO[C@H](CO)Cn1ccc(N)nc1=O.N`, the IC50 in data set [1] came to 0.141 µM; in data set [4] it was 0.104 µM; in data set [7], 0.193 µM. Besides, the CC50 in [2] came out at 4.9 µM; in [5], 14.1 µM. Further, the values for the selectivity ratio in data set [3], in [6] and in [8] were 34.8, 136 and 73.1, respectively. Further, the outcome in [9] was Active. Also, the remaining at 6.667 h in data set [10] was determined as 93%. Moreover, the Stability result in data set [11] is “Stable”.
